# Columns and labels:
# Assay type in all cases: functional
# Escherichia coli [1] = test: Antibacterial activity against extended-spectrum beta-lactamase producing Escherichia coli isolate 212648 after 18 hrs by CLSI broth microdilution method; details: isolate 212648, 18 h
# Escherichia coli [2] = test: Selectivity index, ratio of MIC for against extended-spectrum beta-lactamase producing Escherichia coli isolate 208687 to MIC for extended-spectrum beta-lactamase producing Escherichia coli isolate 208687 in presence of BPL
# Escherichia coli [3] = test: Antibacterial activity against Escherichia coli isolate 210737 after 18 hrs by CLSI broth microdilution method; details: isolate 210737, 18 h
# Escherichia coli [4] = test: Antibacterial activity against extended-spectrum beta-lactamase producing Escherichia coli isolate 208687 after 18 hrs by CLSI broth microdilution method; details: isolate 208687, 18 h
# Escherichia coli [5] = test: Antibacterial activity against extended-spectrum beta-lactamase producing Escherichia coli isolate 208687 after 18 hrs in presence of BPL by CLSI broth microdilution method; details: isolate 208687, 18 h
# Procedure, shortened: (§1)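 CLSI broth microdilution against clinical isolates (ESBL E. coli, KPC-2 MDR K. pneumoniae, IMP-4 MDR P. aeruginosa; five per species). Iron limitation: Mueller-Hinton broth supplemented with 16 mg/liter 2,2'-bipyridyl to complex iron and induce iron uptake systems. Read-out: MIC.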
# Escherichia coli [6] = test: Antibacterial activity against Escherichia coli isolate 210737 after 18 hrs in presence of BPL by CLSI broth microdilution method; details: isolate 210737, 18 h; procedure, shortened: as §1
# Escherichia coli [7] = test: Selectivity index, ratio of MIC for against Escherichia coli isolate 210737 to MIC for Escherichia coli isolate 210737 in presence of BPL
# Escherichia coli [8] = test: Antibacterial activity against extended-spectrum beta-lactamase producing Escherichia coli isolate 212648 after 18 hrs in presence of BPL by CLSI broth microdilution method; details: isolate 212648, 18 h; procedure, shortened: as §1
# Escherichia coli [9] = test: Selectivity index, ratio of MIC for against extended-spectrum beta-lactamase producing Escherichia coli isolate 212648 to MIC for extended-spectrum beta-lactamase producing Escherichia coli isolate 212648 in presence of BPL
# Escherichia coli [10] = test: Antibacterial activity against extended-spectrum beta-lactamase producing Escherichia coli isolate 209285 after 18 hrs by CLSI broth microdilution method; details: isolate 209285, 18 h
# Escherichia coli [11] = test: Antibacterial activity against extended-spectrum beta-lactamase producing Escherichia coli isolate 209285 after 18 hrs in presence of BPL by CLSI broth microdilution method; details: isolate 209285, 18 h; procedure, shortened: as §1
# Escherichia coli [12] = test: Selectivity index, ratio of MIC for against extended-spectrum beta-lactamase producing Escherichia coli isolate 209285 to MIC for extended-spectrum beta-lactamase producing Escherichia coli isolate 209285 in presence of BPL
# Escherichia coli [13] = test: Antibacterial activity against extended-spectrum beta-lactamase producing Escherichia coli isolate 106342 after 18 hrs by CLSI broth microdilution method; details: isolate 106342, 18 h
# Escherichia coli [14] = test: Antibacterial activity against extended-spectrum beta-lactamase producing Escherichia coli isolate 106342 after 18 hrs in presence of BPL by CLSI broth microdilution method; details: isolate 106342, 18 h; procedure, shortened: as §1
# Escherichia coli [15] = test: Selectivity index, ratio of MIC for against extended-spectrum beta-lactamase producing Escherichia coli isolate 106342 to MIC for extended-spectrum beta-lactamase producing Escherichia coli isolate 106342 in presence of BPL
# Klebsiella pneumoniae [16] = test: Antibacterial activity against KPC-2 producing Klebsiella pneumoniae isolate 212423 after 18 hrs by CLSI broth microdilution method; details: isolate 212423, 18 h
# Klebsiella pneumoniae [17] = test: Antibacterial activity against KPC-2 producing Klebsiella pneumoniae isolate 212423 after 18 hrs in presence of BPL by CLSI broth microdilution method; details: isolate 212423, 18 h; procedure, shortened: as §1
# Klebsiella pneumoniae [18] = test: Selectivity index, ratio of MIC for against KPC-2 producing Klebsiella pneumoniae isolate 212423 to MIC for against KPC-2 producing Klebsiella pneumoniae isolate 212423 in presence of BPL
# Klebsiella pneumoniae [19] = test: Antibacterial activity against KPC-2 producing Klebsiella pneumoniae isolate 209632 after 18 hrs by CLSI broth microdilution method; details: isolate 209632, 18 h
# Klebsiella pneumoniae [20] = test: Antibacterial activity against KPC-2 producing Klebsiella pneumoniae isolate 209632 after 18 hrs in presence of BPL by CLSI broth microdilution method; details: isolate 209632, 18 h; procedure, shortened: as §1
# Klebsiella pneumoniae [21] = test: Selectivity index, ratio of MIC for against KPC-2 producing Klebsiella pneumoniae isolate 209632 to MIC for against KPC-2 producing Klebsiella pneumoniae isolate 209632 in presence of BPL
# Klebsiella pneumoniae [22] = test: Antibacterial activity against KPC-2 producing Klebsiella pneumoniae isolate 209735 after 18 hrs by CLSI broth microdilution method; details: isolate 209735, 18 h
# Klebsiella pneumoniae [23] = test: Antibacterial activity against KPC-2 producing Klebsiella pneumoniae isolate 209735 after 18 hrs in presence of BPL by CLSI broth microdilution method; details: isolate 209735, 18 h; procedure, shortened: as §1
# Klebsiella pneumoniae [24] = test: Selectivity index, ratio of MIC for against KPC-2 producing Klebsiella pneumoniae isolate 209735 to MIC for against KPC-2 producing Klebsiella pneumoniae isolate 209735 in presence of BPL
# Klebsiella pneumoniae [25] = test: Antibacterial activity against KPC-2 producing Klebsiella pneumoniae isolate 212232 after 18 hrs by CLSI broth microdilution method; details: isolate 212232, 18 h
# Klebsiella pneumoniae [26] = test: Antibacterial activity against KPC-2 producing Klebsiella pneumoniae isolate 212232 after 18 hrs in presence of BPL by CLSI broth microdilution method; details: isolate 212232, 18 h; procedure, shortened: as §1
# Klebsiella pneumoniae [27] = test: Selectivity index, ratio of MIC for against KPC-2 producing Klebsiella pneumoniae isolate 212232 to MIC for against KPC-2 producing Klebsiella pneumoniae isolate 212232 in presence of BPL
# Klebsiella pneumoniae [28] = test: Antibacterial activity against KPC-2 producing Klebsiella pneumoniae isolate 212229 after 18 hrs by CLSI broth microdilution method; details: isolate 212229, 18 h
# Klebsiella pneumoniae [29] = test: Antibacterial activity against KPC-2 producing Klebsiella pneumoniae isolate 212229 after 18 hrs in presence of BPL by CLSI broth microdilution method; details: isolate 212229, 18 h; procedure, shortened: as §1
# Klebsiella pneumoniae [30] = test: Selectivity index, ratio of MIC for against KPC-2 producing Klebsiella pneumoniae isolate 212229 to MIC for against KPC-2 producing Klebsiella pneumoniae isolate 212229 in presence of BPL
# Pseudomonas aeruginosa [31] = test: Antibacterial activity against IMP-4 producing Pseudomonas aeruginosa isolate 212886 after 18 hrs by CLSI broth microdilution method; details: isolate 212886, 18 h
# Pseudomonas aeruginosa [32] = test: Antibacterial activity against IMP-4 producing Pseudomonas aeruginosa isolate 212886 after 18 hrs in presence of BPL by CLSI broth microdilution method; details: isolate 212886, 18 h; procedure, shortened: as §1
# Pseudomonas aeruginosa [33] = test: Selectivity index, ratio of MIC for against IMP-4 producing Pseudomonas aeruginosa isolate 212886 to MIC for against IMP-4 producing Pseudomonas aeruginosa isolate 212886 in presence of BPL
# Pseudomonas aeruginosa [34] = test: Antibacterial activity against IMP-4 producing Pseudomonas aeruginosa isolate 209471 after 18 hrs by CLSI broth microdilution method; details: isolate 209471, 18 h
# Pseudomonas aeruginosa [35] = test: Antibacterial activity against IMP-4 producing Pseudomonas aeruginosa isolate 209471 after 18 hrs in presence of BPL by CLSI broth microdilution method; details: isolate 209471, 18 h; procedure, shortened: as §1
# Pseudomonas aeruginosa [36] = test: Selectivity index, ratio of MIC for against IMP-4 producing Pseudomonas aeruginosa isolate 209471 to MIC for against IMP-4 producing Pseudomonas aeruginosa isolate 209471 in presence of BPL
# Pseudomonas aeruginosa [37] = test: Antibacterial activity against IMP-4 producing Pseudomonas aeruginosa isolate 208247 after 18 hrs by CLSI broth microdilution method; details: isolate 208247, 18 h
# Pseudomonas aeruginosa [38] = test: Antibacterial activity against IMP-4 producing Pseudomonas aeruginosa isolate 208247 after 18 hrs in presence of BPL by CLSI broth microdilution method; details: isolate 208247, 18 h; procedure, shortened: as §1
# Pseudomonas aeruginosa [39] = test: Selectivity index, ratio of MIC for against IMP-4 producing Pseudomonas aeruginosa isolate 208247 to MIC for against IMP-4 producing Pseudomonas aeruginosa isolate 208247 in presence of BPL
# Pseudomonas aeruginosa [40] = test: Antibacterial activity against IMP-4 producing Pseudomonas aeruginosa isolate 209321 after 18 hrs by CLSI broth microdilution method; details: isolate 209321, 18 h
# Pseudomonas aeruginosa [41] = test: Antibacterial activity against IMP-4 producing Pseudomonas aeruginosa isolate 209321 after 18 hrs in presence of BPL by CLSI broth microdilution method; details: isolate 209321, 18 h; procedure, shortened: as §1
# Pseudomonas aeruginosa [42] = test: Selectivity index, ratio of MIC for against IMP-4 producing Pseudomonas aeruginosa isolate 209321 to MIC for against IMP-4 producing Pseudomonas aeruginosa isolate 209321 in presence of BPL
# Pseudomonas aeruginosa [43] = test: Antibacterial activity against IMP-4 producing Pseudomonas aeruginosa isolate 207272 after 18 hrs by CLSI broth microdilution method; details: isolate 207272, 18 h
# Pseudomonas aeruginosa [44] = test: Antibacterial activity against IMP-4 producing Pseudomonas aeruginosa isolate 207272 after 18 hrs in presence of BPL by CLSI broth microdilution method; details: isolate 207272, 18 h; procedure, shortened: as §1
# Pseudomonas aeruginosa [45] = test: Selectivity index, ratio of MIC for against IMP-4 producing Pseudomonas aeruginosa isolate 207272 to MIC for against IMP-4 producing Pseudomonas aeruginosa isolate 207272 in presence of BPL
smiles,measurement,setting,value
Cc1nnc(SC[C@@H]2[C@H](NC(=O)/C(=N\OC(c3cc(=O)c(O)cn3O)C(C)C)c3csc(N)n3)C(=O)N2S(=O)(=O)O)s1 (stereo not given in full),MIC,Escherichia coli [1],0.5 µg/mL
same,Selectivity Index,Escherichia coli [2],16
same,MIC,Escherichia coli [3],0.5 µg/mL
same,MIC,Escherichia coli [4],2 µg/mL
same,MIC,Escherichia coli [5],0.125 µg/mL
same,MIC,Escherichia coli [6],0.25 µg/mL
same,Selectivity Index,Escherichia coli [7],2
same,MIC,Escherichia coli [8],0.25 µg/mL
same,Selectivity Index,Escherichia coli [9],2
same,MIC,Escherichia coli [10],4 µg/mL
same,MIC,Escherichia coli [11],1 µg/mL
same,Selectivity Index,Escherichia coli [12],4
same,MIC,Escherichia coli [13],1 µg/mL
same,MIC,Escherichia coli [14],0.5 µg/mL
same,Selectivity Index,Escherichia coli [15],2
same,MIC,Klebsiella pneumoniae [16],1 µg/mL
same,MIC,Klebsiella pneumoniae [17],0.5 µg/mL
same,Selectivity Index,Klebsiella pneumoniae [18],2
same,MIC,Klebsiella pneumoniae [19],1 µg/mL
same,MIC,Klebsiella pneumoniae [20],0.25 µg/mL
same,Selectivity Index,Klebsiella pneumoniae [21],4
same,MIC,Klebsiella pneumoniae [22],1 µg/mL
same,MIC,Klebsiella pneumoniae [23],0.5 µg/mL
same,Selectivity Index,Klebsiella pneumoniae [24],2
same,MIC,Klebsiella pneumoniae [25],2 µg/mL
same,MIC,Klebsiella pneumoniae [26],0.25 µg/mL
same,Selectivity Index,Klebsiella pneumoniae [27],8
same,MIC,Klebsiella pneumoniae [28],1 µg/mL
same,MIC,Klebsiella pneumoniae [29],0.5 µg/mL
same,Selectivity Index,Klebsiella pneumoniae [30],2
same,MIC,Pseudomonas aeruginosa [31],> 64 µg/mL
same,MIC,Pseudomonas aeruginosa [32],16 µg/mL
same,Selectivity Index,Pseudomonas aeruginosa [33],>4
same,MIC,Pseudomonas aeruginosa [34],32 µg/mL
same,MIC,Pseudomonas aeruginosa [35],32 µg/mL
same,Selectivity Index,Pseudomonas aeruginosa [36],1
same,MIC,Pseudomonas aeruginosa [37],> 64 µg/mL
same,MIC,Pseudomonas aeruginosa [38],> 64 µg/mL
same,Selectivity Index,Pseudomonas aeruginosa [39],1 - 4
same,MIC,Pseudomonas aeruginosa [40],64 µg/mL
same,MIC,Pseudomonas aeruginosa [41],64 µg/mL
same,Selectivity Index,Pseudomonas aeruginosa [42],1
same,MIC,Pseudomonas aeruginosa [43],64 µg/mL
same,MIC,Pseudomonas aeruginosa [44],64 µg/mL
same,Selectivity Index,Pseudomonas aeruginosa [45],1

# From ChEMBL document CHEMBL4152188, “Design, synthesis and biological evaluation of C(4) substituted monobactams as antibacterial agents against multidrug-resistant Gram-negative bacteria” (Eur J Med Chem, 2018)
